According to the RNAGym collection of RNA variant scans (doi:10.1126/science.aae0568):
This sample holds only a part of the variants without activity.

B1: tRNA (parent)
chain: GUUCCGUUGGCGUAAUGGUAACGCGUCUCCCUCCUAAGGAGAAGACUGCGGGUUCGAGUCCCGUACGGAACG

Variants of: B1
Experiment: yeast fitness relative to wild type (ratio to wild type); higher = fitter; tRNA-Arg(CCU), competitive growth, 37 C, YPD
Outline: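 Changes in genotype frequencies gave Darwinian fitness relative to wild type. Frequencies were read by 100-nucleotide paired-end sequencing of gene amplicons before and after pooled Saccharomyces cerevisiae strains, carrying tRNA-Arg(CCU) gene variants at the native locus, were competed in YPD at 37°C for 24 hours in six replicates. A genotype was kept only with ≥ 100 starting reads, and estimates < 0.5 were set to 0.5.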
With C30G C33U C66U the yeast fitness was ≤ 0.5.
In the case of C30U A37C C46U, the yeast fitness is reported as 0.666.
With C30U A57G C60G the yeast fitness was ≤ 0.5.
For C30G C46G U53C A57G A69U, the yeast fitness was ≤ 0.5.
In the case of C30G C31U C46U, the yeast fitness is reported as 0.609.
With C30G U54G the yeast fitness was ≤ 0.5.
C30G U54C showed a yeast fitness of 0.568.
C30G C49U showed a yeast fitness of 0.643.
In the case of C30G C49A, the yeast fitness is reported as ≤ 0.5.
C30U A36C G67U showed a yeast fitness of 0.639.
With C30G C31G U32A C33U A65U the yeast fitness was ≤ 0.5.
In the case of C30U A43C G52A C66U, the yeast fitness is reported as ≤ 0.5.
C30G C46A showed a yeast fitness of 0.587.
Variant C30G C46U has a yeast fitness of 0.648.
For C30G G52C A69C, the yeast fitness was ≤ 0.5.
For C30G A70G, the yeast fitness was 0.722.
For C30G A70C, the yeast fitness was 0.719.
For C30U A42G G52C, the yeast fitness was ≤ 0.5.
Variant C30G C31A has a yeast fitness of 0.62.
Work on C30G C31G yielded a yeast fitness of 0.687.
In the case of C30G C55A A65U, the yeast fitness is reported as 0.552.
In the case of C30G U47C G63A G67A, the yeast fitness is reported as ≤ 0.5.
In the case of C30G C49A U53C C66G, the yeast fitness is reported as 0.513.
With C30G G63A A70U the yeast fitness was ≤ 0.5.
C30G U64C gave a yeast fitness of 0.626.
With C30G U47G the yeast fitness was ≤ 0.5.
In the case of C30G G41C A70U, the yeast fitness is reported as ≤ 0.5.
With C30G U47C C66U the yeast fitness was 0.634.
In the case of C30G C34U A57G C60U G68C, the yeast fitness is reported as ≤ 0.5.
With C30U A36C A69U the yeast fitness was ≤ 0.5.
In the case of C30U A42C C62G C66G, the yeast fitness is reported as ≤ 0.5.
Variant C30G C61G has a yeast fitness of 0.697.
With C30G C61U the yeast fitness was 0.57.
In the case of C30G C61A, the yeast fitness is reported as ≤ 0.5.
In the case of C30G G41A A45C, the yeast fitness is reported as ≤ 0.5.
In the case of C30G G39A G58U C62A, the yeast fitness is reported as ≤ 0.5.
For C30U A36U A37G G48A A70G, the yeast fitness was ≤ 0.5.
C30G G58C C66G showed a yeast fitness of 0.829.
In the case of C30G U47A C49G C61U G63C, the yeast fitness is reported as 0.541.
Work on C30G G52A yielded a yeast fitness of 0.605.
In the case of C30G G52C, the yeast fitness is reported as 0.512.
With C30G U35A G51C the yeast fitness was 0.628.
In the case of C30G G50C, the yeast fitness is reported as 0.781.
With C30G G50A the yeast fitness was 0.72.
Work on C30G G38C G56A yielded a yeast fitness of 0.959.
With C30G U35C C66U the yeast fitness was ≤ 0.5.
In the case of C30G C33U G58C U64A C66U, the yeast fitness is reported as ≤ 0.5.
Work on C30G G38C G56A A65G yielded a yeast fitness of 0.624.
In the case of C30G U59C, the yeast fitness is reported as 0.537.
C30G U59A showed a yeast fitness of 0.595.
For C30G C34G A37G A45G, the yeast fitness was ≤ 0.5.
For C30G U53C, the yeast fitness was 0.632.
With C30G G52C G67A the yeast fitness was ≤ 0.5.
Variant C30U A69U A70C has a yeast fitness of 0.737.
In the case of C30G C31G C33G A37C, the yeast fitness is reported as ≤ 0.5.
For C30G C34G A57U, the yeast fitness was ≤ 0.5.
For C30G C33G, the yeast fitness was ≤ 0.5.
Work on C30G C33A yielded a yeast fitness of 0.563.
With C30G C33A G56C A65G the yeast fitness was ≤ 0.5.
With C30U A37G A70C the yeast fitness was 0.59.
For C30G C31A U47G G58C, the yeast fitness was ≤ 0.5.
For C30G C31G A65U C66G, the yeast fitness was ≤ 0.5.
For C30G U32C G50C, the yeast fitness was ≤ 0.5.
For C30G C55G A57C U59C, the yeast fitness was ≤ 0.5.
In the case of C30G U53G G63A, the yeast fitness is reported as ≤ 0.5.
For C30G C31U A57G U59A, the yeast fitness was ≤ 0.5.
For C30G U32A A42U, the yeast fitness was ≤ 0.5.
With C30G G41A C66U the yeast fitness was ≤ 0.5.
For C30U A42G C62A, the yeast fitness was ≤ 0.5.
In the case of C30U A40C A57C, the yeast fitness is reported as ≤ 0.5.
For C30U A43C G58A, the yeast fitness was 0.99.
For C30G C33U G56C, the yeast fitness was ≤ 0.5.
C30U A37G G39A showed a yeast fitness of 0.552.
In the case of C30G C31U U32C, the yeast fitness is reported as ≤ 0.5.
For C30U A40U C49A G56A A57U, the yeast fitness was ≤ 0.5.
In the case of C30G U32C G50C U59C, the yeast fitness is reported as ≤ 0.5.
Variant C30G C34U C49G has a yeast fitness of 0.615.
For C30U A42C G48C, the yeast fitness was ≤ 0.5.
For C30U A40C A42C G68U, the yeast fitness was ≤ 0.5.
For C30G C34G A40C C66A A69C, the yeast fitness was 0.527.
For C30G U32A G48A G67C, the yeast fitness was 0.568.
Variant C30G G51A has a yeast fitness of 0.566.
In the case of C30G G51C, the yeast fitness is reported as ≤ 0.5.
Variant C30U A45C has a yeast fitness of 0.72.
Variant C30U A45G has a yeast fitness of 0.781.
For C30G G56A, the yeast fitness was 0.75.
Variant C30G G67C has a yeast fitness of 0.637.
With C30U A43U C61G A69C the yeast fitness was ≤ 0.5.
For C30G C31G U32A C33U, the yeast fitness was 0.554.
With C30G C34G C66U the yeast fitness was ≤ 0.5.
In the case of C30G G39C G44A, the yeast fitness is reported as ≤ 0.5.
For C30U A37C G38A, the yeast fitness was ≤ 0.5.
For C30G G58A, the yeast fitness was 0.678.
Work on C30G C33G C60G A70G yielded a yeast fitness of 0.544.
For C30G C33G C60G A70U, the yeast fitness was ≤ 0.5.
C30U A42U gave a yeast fitness of 0.879.
C30U A42G gave a yeast fitness of 0.8.
Variant C30U A42C has a yeast fitness of 0.755.
With C30G C46G C61U the yeast fitness was ≤ 0.5.
C30G C49A G56A C60G G68C gave a yeast fitness of 0.541.
C30U A37G gave a yeast fitness of 0.656.
In the case of C30U A37C, the yeast fitness is reported as 0.729.
Variant C30G C49U U64A has a yeast fitness of 0.702.
In the case of C30G C34A G52C, the yeast fitness is reported as ≤ 0.5.
In the case of C30G G52C C62U, the yeast fitness is reported as ≤ 0.5.
For C30G G41A, the yeast fitness was 0.568.
With C30G G41C the yeast fitness was 0.616.
For C30U A42G C55U, the yeast fitness was 0.545.
With C30G G56A A57U the yeast fitness was ≤ 0.5.
C30U A40G gave a yeast fitness of 0.914.
In the case of C30U A40U, the yeast fitness is reported as 0.965.
For C30U A40C, the yeast fitness was 0.792.
In the case of C30U A42G C60G C62G A65G, the yeast fitness is reported as ≤ 0.5.
In the case of C30U A57G A65U, the yeast fitness is reported as 0.667.
C30U A43C U54A gave a yeast fitness of 0.611.
In the case of C30G C34A C49G G50A U59C, the yeast fitness is reported as ≤ 0.5.
With C30G C49A G68A the yeast fitness was ≤ 0.5.
In the case of C30G C34A C49G G50A U64A G68C, the yeast fitness is reported as ≤ 0.5.
Work on C30U A43G yielded a yeast fitness of 0.647.
C30G C31U U59A gave a yeast fitness of 0.563.
C30U A36U gave a yeast fitness of 0.57.
With C30U A36G the yeast fitness was 0.927.
Work on C30U A36C yielded a yeast fitness of 0.566.
C30U A57C gave a yeast fitness of 0.586.
With C30G U32G C55G the yeast fitness was ≤ 0.5.
With C30G C46G A69U the yeast fitness was 0.586.
With C30G C46U C49G U64A the yeast fitness was ≤ 0.5.
C30U A40G C55U U64C gave a yeast fitness of 0.646.
For C30G C31G C33G A37C G67C, the yeast fitness was ≤ 0.5.
C30G G63A gave a yeast fitness of 0.641.
With C30G G63C the yeast fitness was ≤ 0.5.
Work on C30G C60U C62G C66A yielded a yeast fitness of 0.695.
C30U A43U C62U showed a yeast fitness of 0.845.
With C30G C34U C49G C55U the yeast fitness was ≤ 0.5.
With C30U A36G A37G the yeast fitness was 0.548.
With C30U A37C C66U the yeast fitness was ≤ 0.5.
C30G C34G A37G showed a yeast fitness of 0.811.
In the case of C30G G41A A45C U64A, the yeast fitness is reported as 0.579.
For C30G G58A G68A, the yeast fitness was 0.705.
In the case of C30U A42C G67C A69U, the yeast fitness is reported as ≤ 0.5.
For C30U A36C G52A C55G, the yeast fitness was ≤ 0.5.
For C30U A40C G63C U64C, the yeast fitness was ≤ 0.5.
For C30U A43U C55A, the yeast fitness was ≤ 0.5.
With C30G C49U G67C the yeast fitness was ≤ 0.5.
C30G A69U gave a yeast fitness of 0.669.
For C30G U35A C46U G51A G56A, the yeast fitness was ≤ 0.5.
In the case of C30U A36G G44A C61G, the yeast fitness is reported as ≤ 0.5.
For C30G C34A A57U C61G, the yeast fitness was ≤ 0.5.
In the case of C30G C49A U54G A65G, the yeast fitness is reported as ≤ 0.5.
For C30G G48C G52A G67U, the yeast fitness was ≤ 0.5.
With C30U A45G G58A the yeast fitness was 0.663.
With C30G C66A the yeast fitness was ≤ 0.5.
For C30G C66G, the yeast fitness was 0.574.
Work on C30G C66U yielded a yeast fitness of 0.606.
C30G U59C A65U showed a yeast fitness of 0.528.
C30U A65G gave a yeast fitness of 0.932.
Work on C30U A65U yielded a yeast fitness of 0.876.
C30G C62U gave a yeast fitness of 0.643.
With C30U A37U G52A C61G the yeast fitness was ≤ 0.5.
For C30U A36U A57G, the yeast fitness was ≤ 0.5.
Work on C30G C33G C49G C61G yielded a yeast fitness of 0.538.
Work on C30G U35C A42G C49U G56A G58A A70C yielded a yeast fitness of 0.591.
In the case of C30G C33U G58C, the yeast fitness is reported as 0.574.
In the case of C30G C33U G58A, the yeast fitness is reported as ≤ 0.5.
With C30G U35C the yeast fitness was ≤ 0.5.
In the case of C30G C31G A43G A57G, the yeast fitness is reported as ≤ 0.5.
In the case of C30G G44C G51C, the yeast fitness is reported as 0.549.
